Publication PMC4134960 (Pharmacological research : the official journal of the …, 2014)
Read-outs that look alike come from different tables or passages of the source.

Legend:
[1] = Brain-to-plasma ratio of URB937 in wild-type and transporter knockout mice; format: in vivo; conditions: 5 mg/kg i.p., 1 h
Procedure, shortened: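 Male 9-week FVB wild-type, Mdr1a/b−/−, Bcrp−/− and Mdr1a/b−/−-Bcrp−/− mice received the test compound i.p. in saline/PEG400/Tween-80 (18:1:1, v/v/v) at 10 mL/kg and were killed 1 h later. Plasma came from cardiac blood spun at 2000 × g for 20 min. Brain was homogenized in 50 mM Tris-HCl pH 7.5/0.32 M sucrose, spun at 1000 × g for 10 min at 4°C, and extracted with methanol/chloroform. Read-out by LC/MS on C18 (m/z 377). n = 3–4, mean ± SEM.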

FAAH [2] = molecular target: T1, FAAH (Mus musculus, UniProt O08914); format: in vivo, mice
T1 sequence (O08914 1-579): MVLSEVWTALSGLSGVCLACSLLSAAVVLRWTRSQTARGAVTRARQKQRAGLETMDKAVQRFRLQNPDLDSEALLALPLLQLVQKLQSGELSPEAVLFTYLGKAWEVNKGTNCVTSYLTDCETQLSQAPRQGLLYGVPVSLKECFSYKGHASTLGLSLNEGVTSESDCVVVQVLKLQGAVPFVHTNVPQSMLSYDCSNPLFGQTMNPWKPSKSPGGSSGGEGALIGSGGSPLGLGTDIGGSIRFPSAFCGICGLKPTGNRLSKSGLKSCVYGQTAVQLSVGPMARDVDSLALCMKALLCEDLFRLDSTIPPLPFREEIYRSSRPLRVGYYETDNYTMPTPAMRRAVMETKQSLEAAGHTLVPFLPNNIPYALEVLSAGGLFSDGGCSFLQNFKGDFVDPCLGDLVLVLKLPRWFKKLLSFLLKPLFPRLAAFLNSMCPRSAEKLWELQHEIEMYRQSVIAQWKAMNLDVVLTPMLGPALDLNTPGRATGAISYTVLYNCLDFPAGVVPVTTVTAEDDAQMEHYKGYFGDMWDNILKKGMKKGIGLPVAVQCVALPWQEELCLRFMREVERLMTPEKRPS
Procedure, shortened: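 Dosing was i.p. in saline/PEG400/Tween-80 (18:1:1), with kill at 1 h. Brain S1 fraction (1000 × g; 50 μg protein by BCA) was incubated 30 min at 37°C in 50 mM Tris-HCl pH 7.5 with 0.05% fatty acid-free BSA, 10 μM anandamide and [ethanolamine-3H]anandamide (10,000 cpm). The reaction was stopped with chloroform/methanol (1:1), and aqueous-phase radioactivity counted by scintillation. n = 3–4, mean ± SEM, ANOVA with Dunnett's test vs vehicle.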

wild-type MDCKII cells = test: Transepithelial transport in monolayers of wild-type MDCKII cells; conditions: for A to B transport (percentage of drug appearing in the opposite compartment) / B to A transport (percentage of drug appearing in the opposite compartment): after 4h, 5 μM (compound 8: 1 μM)
[3] = as above; conditions: dog, MDCK, Ratio BA/AB (relative transport ratio), after 4h, 5 μM (compound 8: 1 μM)
human ABCB1 = human ABCB1 (Homo sapiens, UniProt P08183); test: Transepithelial transport in monolayers of MDCKII cells over-expressing ABCB1; conditions: MDCKII over-expressing ABCB1, after 4h, 5 μM (compound 8: 1 μM)
Sequence of human ABCB1 (P08183 whole entry): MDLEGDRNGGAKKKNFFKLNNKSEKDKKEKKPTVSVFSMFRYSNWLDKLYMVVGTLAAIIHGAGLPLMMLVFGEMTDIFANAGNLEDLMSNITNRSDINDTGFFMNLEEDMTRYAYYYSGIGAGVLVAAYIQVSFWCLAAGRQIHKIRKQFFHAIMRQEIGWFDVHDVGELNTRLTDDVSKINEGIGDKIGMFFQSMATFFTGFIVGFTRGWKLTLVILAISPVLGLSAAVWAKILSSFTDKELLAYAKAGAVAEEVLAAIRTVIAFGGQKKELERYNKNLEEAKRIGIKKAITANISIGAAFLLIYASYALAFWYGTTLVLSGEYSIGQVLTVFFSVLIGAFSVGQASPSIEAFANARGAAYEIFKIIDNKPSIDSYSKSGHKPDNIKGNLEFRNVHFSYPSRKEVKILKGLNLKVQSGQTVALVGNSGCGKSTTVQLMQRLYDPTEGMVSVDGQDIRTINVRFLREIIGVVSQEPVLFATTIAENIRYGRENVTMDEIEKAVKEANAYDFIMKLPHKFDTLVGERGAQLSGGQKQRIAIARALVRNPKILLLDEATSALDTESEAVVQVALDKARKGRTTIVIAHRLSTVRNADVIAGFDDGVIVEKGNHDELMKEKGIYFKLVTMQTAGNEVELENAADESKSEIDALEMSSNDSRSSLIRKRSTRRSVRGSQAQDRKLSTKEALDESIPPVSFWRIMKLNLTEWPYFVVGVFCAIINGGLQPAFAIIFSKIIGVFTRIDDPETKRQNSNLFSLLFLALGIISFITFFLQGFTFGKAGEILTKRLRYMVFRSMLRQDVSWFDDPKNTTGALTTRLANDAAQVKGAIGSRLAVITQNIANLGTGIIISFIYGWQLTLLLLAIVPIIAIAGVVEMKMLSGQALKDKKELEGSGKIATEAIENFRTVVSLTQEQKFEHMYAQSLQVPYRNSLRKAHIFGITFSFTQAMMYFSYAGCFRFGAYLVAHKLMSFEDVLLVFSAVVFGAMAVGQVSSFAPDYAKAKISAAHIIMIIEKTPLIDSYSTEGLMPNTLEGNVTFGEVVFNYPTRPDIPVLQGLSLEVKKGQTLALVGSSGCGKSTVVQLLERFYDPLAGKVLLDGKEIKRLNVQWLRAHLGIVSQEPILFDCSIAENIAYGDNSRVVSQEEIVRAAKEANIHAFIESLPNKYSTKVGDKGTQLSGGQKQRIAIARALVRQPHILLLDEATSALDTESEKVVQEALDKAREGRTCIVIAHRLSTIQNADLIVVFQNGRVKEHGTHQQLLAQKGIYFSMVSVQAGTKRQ

murine Abcg2 = molecular target: T2, murine Abcg2 (Mus musculus, UniProt Q7TMS5); test: Transepithelial transport in monolayers of MDCKII cells over-expressing Abcg2; format: in vitro ADME; conditions: for A to B transport (percentage of drug appearing in the opposite compartment) / B to A transport (percentage of drug appearing in the opposite compartment): MDCKII over-expressing Abcg2, after 4h, 5 μM (compound 8: 1 μM)
T2 sequence (Q7TMS5 1-657): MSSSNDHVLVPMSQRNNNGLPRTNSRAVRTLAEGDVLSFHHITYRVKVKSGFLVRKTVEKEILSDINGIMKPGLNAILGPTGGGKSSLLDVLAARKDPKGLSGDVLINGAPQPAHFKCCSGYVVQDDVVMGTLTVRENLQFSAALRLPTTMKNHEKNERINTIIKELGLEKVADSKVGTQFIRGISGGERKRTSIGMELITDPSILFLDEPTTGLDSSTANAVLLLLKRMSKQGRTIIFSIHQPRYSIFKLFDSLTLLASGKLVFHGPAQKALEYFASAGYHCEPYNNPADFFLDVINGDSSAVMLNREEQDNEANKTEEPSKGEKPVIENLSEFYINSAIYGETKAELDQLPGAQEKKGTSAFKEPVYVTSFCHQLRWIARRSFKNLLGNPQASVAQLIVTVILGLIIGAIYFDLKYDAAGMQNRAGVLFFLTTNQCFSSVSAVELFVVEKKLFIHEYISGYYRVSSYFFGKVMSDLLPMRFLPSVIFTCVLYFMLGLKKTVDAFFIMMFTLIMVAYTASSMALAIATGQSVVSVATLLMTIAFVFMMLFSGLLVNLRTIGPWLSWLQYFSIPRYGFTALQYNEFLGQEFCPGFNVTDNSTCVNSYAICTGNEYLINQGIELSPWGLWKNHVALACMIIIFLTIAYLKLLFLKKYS

Abcg2 = molecular target: T3, Abcg2 (Mus musculus, UniProt Q7TMS5); test: as above; format: in vitro ADME, murine; conditions: mouse, Ratio BA/AB (relative transport ratio), MDCKII over-expressing Abcg2, after 4h, 5 μM (compound 8: 1 μM)
T3 sequence (Q7TMS5 1-657): T2 sequence (Q7TMS5 1-657)

[4] = cited from earlier work; for PSA (polar surface area): ref Moreno-Sanz et al., 2013
FAAH [5] = molecular target: T1, FAAH; conditions: cited from earlier work; for Brain ID50: inhibition of brain FAAH activity after systemic administration in mice, ref Moreno-Sanz et al., 2013

NC(=O)c1cccc(-c2cc(OC(=O)NC3CCCCC3)ccc2O)c1 [URB937, cyclohexylcarbamic acid 3′-carbamoyl-6-hydroxybiphenyl-3-yl ester]
Brain-to-plasma ratio (in words) ([1]; Abcb1-deficient (Mdr1a/b−/−) mice): not significantly different from controls | Brain-to-plasma ratio (in words) ([1]; Mdr1a/b−/−-Bcrp−/− mice): significantly increased | Effect on brain FAAH activity (in words) (FAAH [2]; Mdr1a/b−/−-Bcrp−/− mice, 5 mg/kg i.p.): drastically inhibited | inhibition at 5 mg/kg (FAAH [2]; mouse, ip, read-out: Inhibition of brain FAAH): 26% | Effect on brain FAAH activity (in words) (FAAH [2]; wild-type mice, 5 mg/kg i.p.): did not affect FAAH activity | Effect on liver FAAH activity (in words) (FAAH [2]; wild-type mice, 5 mg/kg i.p.): completely blocked FAAH activity | A to B transport (percentage of drug appearing in the opposite compartment) (wild-type MDCKII cells): 17.78 ± 2.12% | B to A transport (percentage of drug appearing in the opposite compartment) (wild-type MDCKII cells): 44.3 ± 5.35% | efflux ratio at 4 h [3]: ≥ 2 | A to B transport (percentage of drug appearing in the opposite compartment) (human ABCB1): 5.89 ± 1.33% | B to A transport (percentage of drug appearing in the opposite compartment) (human ABCB1): 50.2 ± 4.02% | A to B transport (percentage of drug appearing in the opposite compartment) (murine Abcg2): 1.68 ± 0.12% | B to A transport (percentage of drug appearing in the opposite compartment) (murine Abcg2): 25.9 ± 1.44% | efflux ratio at 4 h (Abcg2): ≥ 10 | PSA value [4]: ≥ 80 Å | Brain ID50 relative to dose needed to inhibit FAAH in liver (FAAH [5]; brain vs liver): 400 times | Brain FAAH activity median effective dose (ID50) (FAAH [5]; brain): 40 mg/kg | Brain ID50 (FAAH [5]): 40 mg/kg | Liver FAAH activity ID50 (FAAH [5]; peripheral organs such as the liver): 0.1 mg/kg

O=C(NC1CCCCC1)Oc1ccc(O)c(-c2cccc(C(=O)O)c2)c1 [Compound 4]
Translocation in apical or basolateral direction (in words) (wild-type MDCKII cells): minimal translocation in either the apical or basolateral direction | A to B transport (percentage of drug appearing in the opposite compartment) (wild-type MDCKII cells): 4.93 ± 0.88% | B to A transport (percentage of drug appearing in the opposite compartment) (wild-type MDCKII cells): 5.21 ± 0.42% | PSA (polar surface area) [4]: 77 Å^2 | Brain ID50 (FAAH [5]): 12 mg/kg

COc1ccc2c3c([nH]c2c1)[C@H](CC(C)C)N1C(=O)[C@H](CCC(=O)OC(C)(C)C)NC(=O)[C@@H]1C3 [Ko143, reference compound]
Effect of inhibitor on translocation of all compounds (in words) (murine Abcg2; MDCKII over-expressing Abcg2, Ko143 1 μM): blocked

N.NC(=O)c1cccc(-c2cc(OC(=O)NC3CCCCC3)ccc2OS(=O)(=O)O)c1 [Compound 9]
Translocation in apical or basolateral direction (in words) (wild-type MDCKII cells): minimal translocation in either the apical or basolateral direction | A to B transport (percentage of drug appearing in the opposite compartment) (wild-type MDCKII cells): 7.92 ± 0.41% | B to A transport (percentage of drug appearing in the opposite compartment) (wild-type MDCKII cells): 7.49 ± 0.39% | PSA (polar surface area) [4]: 117 Å^2 | Brain ID50 (FAAH [5]): >75 mg/kg

CN(C)C(=O)c1cccc(-c2cc(OC(=O)NC3CCCCC3)ccc2O)c1 [Compound 2]
A to B transport (percentage of drug appearing in the opposite compartment) (wild-type MDCKII cells): 25.6 ± 1.96% | B to A transport (percentage of drug appearing in the opposite compartment) (wild-type MDCKII cells): 43.1 ± 4.48% | A to B transport (percentage of drug appearing in the opposite compartment) (human ABCB1): 8.86 ± 0.95% | B to A transport (percentage of drug appearing in the opposite compartment) (human ABCB1): 58.6 ± 3.85% | Ratio BA/AB (relative transport ratio) (human ABCB1): 6.65 ± 0.36 | A to B transport (percentage of drug appearing in the opposite compartment) (murine Abcg2): 6.95 ± 0.42 % | B to A transport (percentage of drug appearing in the opposite compartment) (murine Abcg2): 91.0 ± 12.7% | PSA (polar surface area) [4]: 65 Å^2 | Brain ID50 (FAAH [5]): 5 mg/kg
